Experimental data from ChEMBL document CHEMBL3085773, “A general method for making peptide therapeutics resistant to serine protease degradation: application to dipeptidyl peptidase IV substrates” (J Med Chem, 2013).
Values belong to the compound of their own block, whether it stands above or below them. Square brackets hold non-standard residues; d marks the D form. Peptide text beside a SMILES is read from it. ξ: configuration not given here. ξAsp(3,3-Me2) = CC(C)(C(=O)O)C(N)C(=O)O; ξTle = CC(C)(C)C(N)C(=O)O

Tests used:
[1] = target: Alpha-lytic protease (Lysobacter enzymogenes, UniProt P00778); experiment: Stability of the compound assessed as Lysobacter enzymogenes alpha-LP-mediated compound degradation at 0.1 mM after 5 hrs by reverse-phase HPLC/MS analysis; type: ADME; conditions: 100 µM
[2] = target: T1, Dipeptidyl peptidase 4 (Homo sapiens, UniProt P27487); experiment: Stability of the compound assessed as recombinant human DPP4-mediated compound degradation at 0.1 mM measured after 24 hrs by reverse-phase HPLC/MS analysis; type: ADME; conditions: 100 µM
Procedure, shortened: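 GLP-1 peptides (0.1 mM) incubated at 37 °C with recombinant human DPP IV in 50 mM HEPES, 0.14 M NaCl, pH 8.0, up to 24 h; acid-quenched samples analysed by RP-HPLC-MS for intact peptide.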

[3] = target: alpha-lytic protease (alpha-LP) (Lysobacter enzymogenes, UniProt P00778); experiment: Stability of the compound assessed as half life of Lysobacter enzymogenes alpha-LP-mediated compound degradation at 0.1 mM by reverse-phase HPLC/MS analysis; type: ADME
[4] = target: T2, Trypsin (Sus scrofa, UniProt P00761); experiment: Stability of the compound assessed as half life of porcine pancreatic trypsin-mediated compound degradation at 0.1 mM by reverse-phase HPLC/MS analysis; type: ADME; conditions: pig
[5] = target: T1, Dipeptidyl peptidase 4; experiment: Competitive inhibition of human recombinant DPP4 using AP-pNA as substrate preincubated for 30 mins followed by substrate addition measured after 30 mins by spectrophotometric analysis
[6] = target: DPP4 (dipeptidyl peptidase 4) (Sus scrofa, UniProt P22411); experiment: Stability of the compound assessed as porcine DPP4-mediated compound degradation measured intact level at 0.1 mM measured at 30 mins by reverse-phase HPLC/MS analysis; type: ADME; conditions: pig, read-out: Stability
Procedure, shortened: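 Synthetic hexapeptides (0.1 mM) incubated at 37 °C with 10 mU/mL DPP IV purified from porcine kidney in 50 mM HEPES, 0.14 M NaCl, pH 8.0; intact peptide by HPLC-MS, expressed as percent of time-zero value.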

[7] = target: T2, Trypsin; experiment: Stability of the compound assessed as porcine pancreatic trypsin-mediated compound degradation at 0.1 mM after 8 hrs by reverse-phase HPLC/MS analysis; type: ADME; conditions: pig, isolated protein, 100 µM
[8] = target: Chymotrypsinogen A (Bos taurus) (UniProt P00766); experiment: Stability of the compound assessed as bovine pancreatic chymotrypsin-mediated compound degradation measured intact level at 0.1 mM after 0.6 hrs by reverse-phase HPLC/MS analysis; conditions: cow
[9] = target: T2, Trypsin; experiment: Stability of the compound assessed as porcine pancreatic trypsin-mediated compound degradation at 0.1 mM after 5 hrs by reverse-phase HPLC/MS analysis; type: ADME; conditions: pig, isolated protein, 100 µM

T1 sequence (P27487 whole entry): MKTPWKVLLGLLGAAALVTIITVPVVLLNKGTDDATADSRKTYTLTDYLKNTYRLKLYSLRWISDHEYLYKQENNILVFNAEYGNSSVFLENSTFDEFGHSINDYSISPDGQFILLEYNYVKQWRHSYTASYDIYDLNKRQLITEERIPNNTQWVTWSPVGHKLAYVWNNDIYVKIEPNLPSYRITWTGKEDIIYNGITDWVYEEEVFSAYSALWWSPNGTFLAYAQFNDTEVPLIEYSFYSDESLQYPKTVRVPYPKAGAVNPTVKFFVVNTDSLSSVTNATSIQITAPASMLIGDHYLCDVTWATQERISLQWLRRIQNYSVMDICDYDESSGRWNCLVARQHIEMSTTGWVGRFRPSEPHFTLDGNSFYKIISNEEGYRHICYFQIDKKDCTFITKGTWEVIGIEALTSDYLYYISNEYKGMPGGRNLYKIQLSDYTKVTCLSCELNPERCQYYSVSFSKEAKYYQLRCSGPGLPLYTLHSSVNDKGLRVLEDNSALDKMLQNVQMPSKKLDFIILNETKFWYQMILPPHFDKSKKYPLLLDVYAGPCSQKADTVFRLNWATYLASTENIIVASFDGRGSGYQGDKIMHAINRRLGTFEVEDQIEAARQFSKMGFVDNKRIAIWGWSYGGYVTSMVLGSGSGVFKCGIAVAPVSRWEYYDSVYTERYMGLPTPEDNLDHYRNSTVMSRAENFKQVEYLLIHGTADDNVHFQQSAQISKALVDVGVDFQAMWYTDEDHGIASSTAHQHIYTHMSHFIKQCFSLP
T2 sequence (P00761 whole entry): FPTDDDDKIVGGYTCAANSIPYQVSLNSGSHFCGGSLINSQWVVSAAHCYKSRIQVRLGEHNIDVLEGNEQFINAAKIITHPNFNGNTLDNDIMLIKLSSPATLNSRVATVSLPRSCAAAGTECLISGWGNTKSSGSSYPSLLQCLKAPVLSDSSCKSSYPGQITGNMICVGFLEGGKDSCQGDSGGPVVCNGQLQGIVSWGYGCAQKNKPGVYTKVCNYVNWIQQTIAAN
Sequence of DPP4 (dipeptidyl peptidase 4) (P22411 whole entry): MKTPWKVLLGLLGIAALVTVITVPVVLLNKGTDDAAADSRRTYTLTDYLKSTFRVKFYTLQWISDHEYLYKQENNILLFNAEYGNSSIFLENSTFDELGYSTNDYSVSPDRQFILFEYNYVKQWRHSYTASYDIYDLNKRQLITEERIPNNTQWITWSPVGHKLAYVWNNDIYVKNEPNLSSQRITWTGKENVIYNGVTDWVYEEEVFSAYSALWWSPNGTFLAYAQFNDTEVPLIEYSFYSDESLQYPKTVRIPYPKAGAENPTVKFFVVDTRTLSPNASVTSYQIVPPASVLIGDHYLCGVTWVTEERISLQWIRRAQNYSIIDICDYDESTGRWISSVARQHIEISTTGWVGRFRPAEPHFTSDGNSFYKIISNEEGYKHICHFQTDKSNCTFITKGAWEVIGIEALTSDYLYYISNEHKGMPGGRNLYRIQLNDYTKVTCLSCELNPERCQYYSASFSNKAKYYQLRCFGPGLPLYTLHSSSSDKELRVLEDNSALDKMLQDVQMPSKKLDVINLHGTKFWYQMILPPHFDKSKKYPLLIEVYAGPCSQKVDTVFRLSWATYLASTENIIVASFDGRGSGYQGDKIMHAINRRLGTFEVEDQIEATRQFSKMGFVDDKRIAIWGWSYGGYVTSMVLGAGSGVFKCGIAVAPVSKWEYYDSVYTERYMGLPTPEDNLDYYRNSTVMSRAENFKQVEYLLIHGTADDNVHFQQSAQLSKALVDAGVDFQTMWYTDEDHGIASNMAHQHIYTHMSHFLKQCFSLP
Sequence of Alpha-lytic protease (P00778 whole entry): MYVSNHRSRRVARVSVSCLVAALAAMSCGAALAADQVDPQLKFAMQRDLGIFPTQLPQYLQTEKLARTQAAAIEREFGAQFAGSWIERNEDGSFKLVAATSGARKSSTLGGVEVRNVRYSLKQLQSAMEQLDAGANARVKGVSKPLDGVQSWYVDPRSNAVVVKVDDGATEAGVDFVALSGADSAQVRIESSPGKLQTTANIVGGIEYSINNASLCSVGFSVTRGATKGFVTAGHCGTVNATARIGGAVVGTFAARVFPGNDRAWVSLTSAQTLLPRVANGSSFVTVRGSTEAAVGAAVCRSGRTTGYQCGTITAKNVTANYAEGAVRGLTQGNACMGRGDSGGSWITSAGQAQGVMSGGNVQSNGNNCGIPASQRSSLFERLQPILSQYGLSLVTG
Sequence of alpha-lytic protease (alpha-LP) (P00778 whole entry): as above

- Stability [1]: Stable
SMILES: CC(C)C[C@H](NC(=O)[C@@H](N)CC(C)C)C(=O)N1CCC[C@H]1C(=O)N[C@@H](CCCNC(=N)N)C(=O)N[C@H](C(=O)N[C@@H](C)C(=O)NC(C(=O)NCC(=O)N[C@@H](CO)C(=O)N[C@@H](CO)C(=O)N[C@@H](Cc1ccccc1)C(=O)N[C@H](C(=O)N[C@H](C(=O)N[C@H](C(=O)O)C(C)C)[C@@H](C)O)C(C)C)C(C)(C)C)C(C)C (stereo partly specified) (H-LLPRVA[ξTle]GSSFVTV-OH)

- Stability [2]: Stable
SMILES: CC[C@H](C)[C@H](NC(=O)[C@H](Cc1ccccc1)NC(=O)[C@H](CCC(=O)O)NC(=O)[C@H](CCCCN)NC(=O)[C@H](C)NC(=O)[C@H](C)NC(=O)[C@H](CCC(N)=O)NC(=O)CNC(=O)[C@H](CCC(=O)O)NC(=O)[C@H](CC(C)C)NC(=O)[C@H](Cc1ccc(O)cc1)NC(=O)[C@H](CO)NC(=O)[C@H](CO)NC(=O)[C@@H](NC(=O)[C@H](CC(=O)O)NC(=O)[C@H](CO)NC(=O)[C@@H](NC(=O)[C@H](Cc1ccccc1)NC(=O)[C@@H](NC(=O)CNC(=O)C(NC(=O)[C@H](C)NC(=O)[C@@H](N)Cc1cnc[nH]1)C(C)(C)C)[C@@H](C)O)[C@@H](C)O)C(C)C)C(=O)N[C@@H](C)C(=O)N[C@@H](Cc1c[nH]c2ccccc12)C(=O)N[C@@H](CC(C)C)C(=O)N[C@H](C(=O)N[C@@H](CCCCN)C(=O)NCC(=O)N[C@@H](CCCN=C(N)N)C(N)=O)C(C)C (stereo partly specified)

- half-life at 100 µM [3]: 24 min
- half-life at 100 µM [4]: 24 min
SMILES: CC(C)C[C@H](NC(=O)[C@@H](N)CC(C)C)C(=O)N1CCC[C@H]1C(=O)N[C@@H](CCCNC(=N)N)C(=O)N[C@H](C(=O)N[C@@H](C)C(=O)N[C@@H](CC(N)=O)C(=O)NCC(=O)N[C@@H](CO)C(=O)N[C@@H](CO)C(=O)N[C@@H](Cc1ccccc1)C(=O)N[C@H](C(=O)N[C@H](C(=O)N[C@H](C(=O)O)C(C)C)[C@@H](C)O)C(C)C)C(C)C (H-LLPRVANGSSFVTV-OH)

- Stability [2]: Stable
- Ki [5]: 4.5 µM
SMILES: CC(C)[C@H](N)C(=O)N1CCC[C@H]1C(=O)NC(C(=O)N1CCC[C@H]1C(=O)N[C@@H](CCCNC(=N)N)C(N)=O)C(C)(C)C (stereo partly specified) (H-VP[ξTle]PR-NH2)

- remaining at 0.5 h, 100 µM [6]: < 70%
SMILES: CC(C)C[C@H](NC(=O)[C@@H]1CCCN1C(=O)[C@H](C)N)C(=O)N[C@@H](CO)C(=O)N[C@@H](Cc1c[nH]c2ccccc12)C(=O)N[C@@H](CO)C(=O)O (H-APLSWS-OH)

- Stability [7]: Stable
SMILES: CC(C)C[C@H](NC(=O)[C@@H](N)CC(C)C)C(=O)N1CCC[C@H]1C(=O)N[C@@H](CCCNC(=N)N)C(=O)NC(C(=O)N[C@@H](C)C(=O)N[C@@H](CC(N)=O)C(=O)NCC(=O)N[C@@H](CO)C(=O)N[C@@H](CO)C(=O)N[C@@H](Cc1ccccc1)C(=O)N[C@H](C(=O)N[C@H](C(=O)N[C@H](C(=O)O)C(C)C)[C@@H](C)O)C(C)C)C(C)(C)C (stereo partly specified) (H-LLPR[ξTle]ANGSSFVTV-OH)

- remaining at 0.6 h, 100 µM [8]: 50%
- Stability [9]: Stable
SMILES: CC(C)[C@H](NC(=O)C(NC(=O)[C@H](Cc1c[nH]c2ccccc12)NC(=O)[C@H](C)NC(=O)C(NC(=O)[C@H](Cc1ccccc1)NC(=O)C(NC(=O)[C@H](CCCCN)NC(=O)[C@H](C)NC(=O)[C@H](C)NC(=O)[C@H](CCC(N)=O)NC(=O)CNC(=O)[C@H](CCC(=O)O)NC(=O)C(NC(=O)[C@H](Cc1ccc(O)cc1)NC(=O)[C@H](CO)NC(=O)[C@H](CO)NC(=O)[C@@H](NC(=O)[C@H](CC(=O)O)NC(=O)[C@H](CO)NC(=O)C(NC(=O)[C@H](Cc1ccccc1)NC(=O)[C@@H](NC(=O)CNC(=O)C(NC(=O)[C@H](C)NC(=O)[C@@H](N)Cc1c[nH]cn1)C(C)(C)C(=O)O)[C@@H](C)O)C(C)(C)C)C(C)C)C(C)(C)C)C(C)(C)C(=O)O)C(C)(C)C)C(C)(C)C)C(=O)N[C@@H](CCCCN)C(=O)NC(C(=O)N[C@@H](CCCNC(=N)N)C(N)=O)C(C)(C)C(=O)O (stereo partly specified) (H-HA[ξAsp(3,3-Me2)]GTF[ξTle]SDVSSY[ξTle]EGQAAK[ξAsp(3,3-Me2)]F[ξTle]AW[ξTle]VK[ξAsp(3,3-Me2)]R-NH2)

- remaining at 0.5 h, 100 µM [6]: < 70%
SMILES: CC[C@H](C)[C@H](NC(=O)[C@@H]1CCCN1C(=O)[C@H](C)N)C(=O)N[C@@H](CO)C(=O)N[C@@H](Cc1c[nH]c2ccccc12)C(=O)N[C@@H](CO)C(=O)O (H-APISWS-OH)
